# ChEMBL document CHEMBL1268917, “Synthesis and biological evaluation of radio-iodinated benzimidazoles as SPECT imaging agents for NR2B subtype of NMDA receptor” (Bioorg Med Chem, 2010)
# pKi: −log10 of the molar value.
# What was measured:
# [1] = Octanol-buffer partition coefficient, log D of the compound at pH 7.4; type: physicochemical
# [2] = Lipophilicity, log P of the compound; type: physicochemical; details: octanol/water
# [3] = target: Glutamate receptor ionotropic, NMDA 2B (Rattus norvegicus) (UniProt Q00960); test: Binding affinity to NR2B receptor in rat cerebral cortex at 0.09 to 0.14 nM after 30 mins by autoradiography in presence of DTG relative to control; type: tissue-based; details: tested as the 125I-labelled form
# In short: (§1)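 Rinsed three times 3 min in cold buffer with 1% BSA, dipped in cold water, air-dried, exposed to imaging plates; PSL per mm² in ROIs. Expressed as % control binding; at least triplicate slices from three rats.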
# [4] = target: Glutamate receptor ionotropic, NMDA 2B (Rattus norvegicus) (UniProt Q00960); test: Binding affinity to NR2B receptor in rat hippocampus at 0.09 to 0.14 nM after 30 mins by autoradiography in presence of prazosin relative to control; type: tissue-based; details: tested as the 125I-labelled form; in short: as §1
# [5] = target: Glutamate receptor ionotropic, NMDA 2B (Rattus norvegicus) (UniProt Q00960); test: Binding affinity to NR2B receptor in rat hippocampus at 0.09 to 0.14 nM after 30 mins by autoradiography in presence of DTG relative to control; type: tissue-based; details: tested as the 125I-labelled form; in short: as §1
# [6] = target: Glutamate receptor ionotropic, NMDA 2B (Rattus norvegicus) (UniProt Q00960); test: Binding affinity to NR2B receptor in rat hippocampus at 0.09 to 0.14 nM after 30 mins by autoradiography in presence of Ro-256981 relative to control; type: tissue-based; details: tested as the 125I-labelled form; in short: as §1
# [7] = target: Glutamate receptor ionotropic, NMDA 2B (Rattus norvegicus, UniProt Q00960); test: Displacement of [3H]ifenprodil from NR2B receptor in rat cortical synaptic membranes; type: cell membranes, Membrane
# [8] = target: Glutamate receptor ionotropic, NMDA 2B (Rattus norvegicus) (UniProt Q00960); test: Binding affinity to NR2B receptor in rat cerebellum at 0.09 to 0.14 nM after 30 mins by autoradiography in presence of prazosin relative to control; type: tissue-based; details: tested as the 125I-labelled form; in short: as §1
# [9] = target: Glutamate receptor ionotropic, NMDA 2B (Rattus norvegicus) (UniProt Q00960); test: Binding affinity to NR2B receptor in rat cerebral cortex at 0.09 to 0.14 nM after 30 mins by autoradiography in presence of prazosin relative to control; type: tissue-based; details: tested as the 125I-labelled form; in short: as §1
# [10] = target: Glutamate receptor ionotropic, NMDA 2B (Rattus norvegicus) (UniProt Q00960); test: Binding affinity to NR2B receptor in rat cerebellum at 0.09 to 0.14 nM after 30 mins by autoradiography in presence of DTG relative to control; type: tissue-based; details: tested as the 125I-labelled form; in short: as §1
# [11] = target: Glutamate receptor ionotropic, NMDA 2B (Rattus norvegicus) (UniProt Q00960); test: Binding affinity to NR2B receptor in rat cerebral cortex at 0.09 to 0.14 nM after 30 mins by autoradiography in presence of Ro-256981 relative to control; type: tissue-based; details: tested as the 125I-labelled form; in short: as §1
# [12] = target: Glutamate receptor ionotropic, NMDA 2B (Rattus norvegicus) (UniProt Q00960); test: Binding affinity to NR2B receptor in rat cerebellum at 0.09 to 0.14 nM after 30 mins by autoradiography in presence of Ro-256981 relative to control; type: tissue-based; details: tested as the 125I-labelled form; in short: as §1
# Glutamate receptor ionotropic, NMDA 2B (Rattus norvegicus), sequence (Q00960 27-1482 limits assumed): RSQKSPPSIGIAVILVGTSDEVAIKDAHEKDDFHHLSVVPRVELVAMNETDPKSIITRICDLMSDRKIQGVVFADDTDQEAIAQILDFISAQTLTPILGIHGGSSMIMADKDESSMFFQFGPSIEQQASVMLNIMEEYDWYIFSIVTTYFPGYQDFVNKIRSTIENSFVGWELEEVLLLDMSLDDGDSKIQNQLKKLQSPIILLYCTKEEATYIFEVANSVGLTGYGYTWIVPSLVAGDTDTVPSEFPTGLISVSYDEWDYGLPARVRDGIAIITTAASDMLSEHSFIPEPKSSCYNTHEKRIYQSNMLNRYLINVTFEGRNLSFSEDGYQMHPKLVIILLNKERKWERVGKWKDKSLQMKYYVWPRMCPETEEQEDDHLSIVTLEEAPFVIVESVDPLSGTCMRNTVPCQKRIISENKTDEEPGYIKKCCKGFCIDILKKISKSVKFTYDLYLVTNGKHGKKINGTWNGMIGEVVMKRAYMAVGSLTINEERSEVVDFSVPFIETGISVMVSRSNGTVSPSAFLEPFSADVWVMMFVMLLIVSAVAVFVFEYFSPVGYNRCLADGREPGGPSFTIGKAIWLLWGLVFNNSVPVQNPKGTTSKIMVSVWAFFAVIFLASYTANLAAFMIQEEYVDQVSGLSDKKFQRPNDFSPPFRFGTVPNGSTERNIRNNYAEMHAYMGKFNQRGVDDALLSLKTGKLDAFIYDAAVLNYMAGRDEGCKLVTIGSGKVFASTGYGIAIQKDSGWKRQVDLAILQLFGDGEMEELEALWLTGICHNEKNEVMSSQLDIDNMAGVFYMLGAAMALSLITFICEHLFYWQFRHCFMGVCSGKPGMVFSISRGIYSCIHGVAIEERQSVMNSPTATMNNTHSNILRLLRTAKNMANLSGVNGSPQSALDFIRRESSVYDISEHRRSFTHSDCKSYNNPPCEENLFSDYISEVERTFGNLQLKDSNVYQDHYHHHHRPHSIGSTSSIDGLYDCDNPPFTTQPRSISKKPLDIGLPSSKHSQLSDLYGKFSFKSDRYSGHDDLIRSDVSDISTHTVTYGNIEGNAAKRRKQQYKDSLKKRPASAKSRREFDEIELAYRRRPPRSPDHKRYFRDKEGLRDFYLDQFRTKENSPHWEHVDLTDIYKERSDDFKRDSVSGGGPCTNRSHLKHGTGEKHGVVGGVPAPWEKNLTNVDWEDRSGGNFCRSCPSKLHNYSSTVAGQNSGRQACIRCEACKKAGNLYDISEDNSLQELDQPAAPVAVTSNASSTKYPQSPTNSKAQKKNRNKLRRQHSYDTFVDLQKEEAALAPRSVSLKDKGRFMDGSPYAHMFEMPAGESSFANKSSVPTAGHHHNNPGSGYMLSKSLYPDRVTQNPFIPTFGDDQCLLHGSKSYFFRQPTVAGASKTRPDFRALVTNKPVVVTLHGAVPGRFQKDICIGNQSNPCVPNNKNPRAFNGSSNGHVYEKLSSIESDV
# Glutamate receptor ionotropic, NMDA 2B, sequence (Q00960 whole entry): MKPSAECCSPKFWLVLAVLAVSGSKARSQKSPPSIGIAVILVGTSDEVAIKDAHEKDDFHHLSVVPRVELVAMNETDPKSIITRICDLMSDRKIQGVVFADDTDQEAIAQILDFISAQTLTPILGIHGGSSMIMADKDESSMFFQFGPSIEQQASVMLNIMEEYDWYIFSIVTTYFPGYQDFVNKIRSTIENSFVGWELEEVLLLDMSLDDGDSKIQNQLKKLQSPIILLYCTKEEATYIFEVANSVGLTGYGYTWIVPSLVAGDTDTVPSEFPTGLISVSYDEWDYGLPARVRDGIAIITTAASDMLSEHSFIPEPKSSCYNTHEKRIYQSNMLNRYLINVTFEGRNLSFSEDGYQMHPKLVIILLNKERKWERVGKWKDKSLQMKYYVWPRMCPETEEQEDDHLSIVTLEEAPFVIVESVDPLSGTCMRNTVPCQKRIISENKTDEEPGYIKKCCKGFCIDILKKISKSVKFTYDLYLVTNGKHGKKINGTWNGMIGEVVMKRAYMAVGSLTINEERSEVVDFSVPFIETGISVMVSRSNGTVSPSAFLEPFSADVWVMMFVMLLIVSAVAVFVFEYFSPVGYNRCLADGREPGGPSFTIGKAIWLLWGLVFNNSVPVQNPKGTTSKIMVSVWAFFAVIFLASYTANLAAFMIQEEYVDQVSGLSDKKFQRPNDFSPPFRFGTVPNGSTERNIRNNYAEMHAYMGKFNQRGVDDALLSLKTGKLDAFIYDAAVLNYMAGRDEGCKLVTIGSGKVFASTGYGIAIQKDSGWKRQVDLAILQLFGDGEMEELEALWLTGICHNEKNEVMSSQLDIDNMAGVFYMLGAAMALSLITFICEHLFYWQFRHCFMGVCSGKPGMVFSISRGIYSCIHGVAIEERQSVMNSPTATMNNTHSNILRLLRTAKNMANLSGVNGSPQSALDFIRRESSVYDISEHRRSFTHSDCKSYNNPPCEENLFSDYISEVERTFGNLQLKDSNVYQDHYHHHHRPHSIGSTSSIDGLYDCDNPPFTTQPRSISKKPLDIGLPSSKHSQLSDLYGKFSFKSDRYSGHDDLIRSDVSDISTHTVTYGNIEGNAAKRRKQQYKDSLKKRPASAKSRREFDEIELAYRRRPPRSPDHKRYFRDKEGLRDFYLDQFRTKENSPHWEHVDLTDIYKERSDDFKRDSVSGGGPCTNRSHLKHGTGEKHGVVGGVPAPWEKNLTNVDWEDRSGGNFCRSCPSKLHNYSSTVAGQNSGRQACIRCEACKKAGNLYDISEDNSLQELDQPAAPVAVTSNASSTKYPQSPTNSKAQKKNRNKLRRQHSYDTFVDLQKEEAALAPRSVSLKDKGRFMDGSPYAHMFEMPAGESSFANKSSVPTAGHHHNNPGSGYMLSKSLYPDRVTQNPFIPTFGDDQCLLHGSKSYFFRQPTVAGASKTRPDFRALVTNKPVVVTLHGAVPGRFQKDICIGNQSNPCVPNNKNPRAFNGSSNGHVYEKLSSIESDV
smiles,measurement,setting,value
CS(=O)(=O)Nc1ccc2nc(CN3CCC(Cc4ccc(I)cc4)CC3)[nH]c2c1,logD,[1],3.54
same,logP,[2],3.54
same,Activity,[3],93%
same,Activity,[4],95.5%
same,Activity,[5],108%
same,Activity,[6],59%
same,pKi,[7],8.24
same,Activity,[8],97%
same,Activity,[9],92.8%
same,Activity,[10],104%
same,Activity,[11],58.1%
same,Activity,[12],89.3%
